The source made the active and inactive calls. The calls are words filed in the database; no cut-off is given here.
Columns and labels:
CWR22R = test: Antitumor activity against human 22Rv1 cells harboring PIK3CA Q546R/TP53 Q331R mutant xenografted in mouse assessed as tumor growth inhibition at 10 mg/kg, po; format: functional; settings: read-out: TGI
A2058 [1] = test: Antitumor activity against human A2058 cells xenografted in mouse assessed as decrease in pS6 level at 5 mg/kg, po administered for 4 days and measured after 2 hrs in presence of 4-(2-(1H-indazol-4-yl)-6-((4-(methylsulfonyl)piperazin-1-yl)methyl)thieno[3,2-d]pyrimidin-4-yl)morpholine; format: functional, organism-based; settings: time 98.0 hrs
A2058 [2] = test: (§1) Antitumor activity against human A2058 cells harboring BRAF V600E/PTEN deletion mutant xenografted in mouse assessed as decrease in cyclin D1 level at 15 mg/kg, po administered every third day for 21 days and measured after 72 hrs post dose in presence of 4-(2-(1H-indazol-4-yl)-6-((4-(methylsulfonyl)piperazin-1-yl)methyl)thieno[3,2-d]pyrimidin-4-yl)morpholine by Western blot analysis; format: functional, organism-based; settings: time 576.0 hrs
[3] = target: RAC-alpha serine/threonine-protein kinase (Homo sapiens, UniProt P31749); test: Inhibition of Akt1 (unknown origin)
[4] = target: Tyrosine-protein kinase HCK (Homo sapiens, UniProt P08631); test: Inhibition of Hck (unknown origin)
FaDu = test: Antitumor activity against human FaDu cells harboring SMAD4 del/TP53 R248L/CDKN2A mutant xenografted in mouse assessed as tumor growth inhibition at 5 mg/kg, po; format: functional; settings: read-out: TGI
In short: (§2)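 Single-agent dose ranging in human tumor xenograft mice at 2.5, 5 or 10 mg/kg oral. Tumor volume was measured by caliper as (L×W×W)/2. %TGI = 100×[1 − AUC(treatment/d)/AUC(vehicle/d)] from the fitted growth curve per dose group, relative to vehicle.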

[5] = target: Serine/threonine-protein kinase B-raf (Homo sapiens, UniProt P15056); test: Inhibition of BRAF (unknown origin)
537-mel = test: Antitumor activity against human 537-mel cells harboring PTEN null mutation xenografted in mouse assessed as tumor growth inhibition at 2.5 mg/kg, po; format: functional; settings: read-out: TGI
In short: (§3)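 Mice carrying human tumor xenografts dosed orally once daily for 21 consecutive days. Tumor volume measured by calipers as (L×W×W)/2. %TGI = 100×[1 − AUC(treatment/day)/AUC(vehicle/day)], using the area under the fitted growth curve relative to vehicle.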

NCI-H460 = test: Antitumor activity against human NCI-H460 cells harboring KRAS Q61H/PIK3CA E545K/LKB1 Q37/CDKN2A mutant xenografted in mouse assessed as tumor growth inhibition at 5 mg/kg, po; format: functional; settings: read-out: TGI
In short: (§4)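 Human tumor xenografts in mice were dosed orally at the indicated mg/kg. Tumor volume was measured with calipers as (L×W×W)/2. %TGI = 100 × [1 − (AUC treatment/d)/(AUC vehicle/d)], using the area under the fitted tumor-growth curve per day for each dose group relative to vehicle.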

Ephrin type-B receptor 4 = Ephrin type-B receptor 4 (Homo sapiens, UniProt P54760); test: Inhibition of EphB4 (unknown origin)
[6] = Antitumor activity against human A2058-X1 cells harboring BRAF V600E/PTEN L112Q/V175/TP53 V274F mutant xenografted in mouse assessed as tumor growth inhibition at 10 mg/kg, po; format: functional; settings: A2058-X1, read-out: TGI; in short: as §2
A549 = test: Antitumor activity against human A549 cells harboring KRAS G12S/LKB1Q37/SMARCA4 Q729/CDKN2A mutant xenografted in mouse assessed as tumor growth inhibition at 10 mg/kg, po; format: functional; settings: read-out: TGI; in short: as §2
[7] = target: Mitogen-activated protein kinase kinase kinase 9 (Homo sapiens, UniProt P80192); test: Inhibition of MLK1 (unknown origin)
A2058 [8] = test: as §1, with “suppression of AKT phosphorylation” for “decrease in cyclin D1 level”; format: functional, organism-based; settings: time 576.0 hrs
[9] = target: Mitogen-activated protein kinase kinase kinase kinase 3 (Homo sapiens, UniProt Q8IVH8); test: Inhibition of MAP4K3 (unknown origin)
A2058 [10] = test: Antitumor activity against human A2058 cells xenografted in mouse assessed as tumor growth inhibition at 15 mg/kg, po administered every third day for 21 days; format: functional; settings: A2058, 504 h, time 21 day, read-out: TGI
In short: (§5)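 Human tumor xenografts in mice. Drugs given orally, as single agents or combined with the PI3K inhibitor. Schedules were daily (QD) or every third day (Q3D) over 21 days. Tumor volume was measured by caliper as (L×W×W)/2. %TGI = 100×[1 − AUC(treatment/d)/AUC(vehicle/d)] from fitted growth curves, with group means. Tumor lysates were immunoblotted for pS6.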

[11] = target: Serine/threonine-protein kinase pim-3 (Homo sapiens, UniProt Q86V86); test: Inhibition of PIM3 (unknown origin)
[12] = target: Mitogen-activated protein kinase 14 (Homo sapiens, UniProt Q16539); test: Inhibition of p38alpha (unknown origin)
[13] = Inhibition of AMPK (unknown origin); design: species or system Homo sapiens
NCI-H2122 = test: Antitumor activity against human NCI-H2122 cells xenografted in mouse assessed as tumor growth inhibition at 20 mg/kg, po administered once a day for 21 days in presence of 4-(2-(1H-indazol-4-yl)-6-((4-(methylsulfonyl)piperazin-1-yl)methyl)thieno[3,2-d]pyrimidin-4-yl)morpholine; format: functional; settings: NCI-H2122, 504 h, time 21 day, read-out: TGI
In short: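 Mice bearing NCI-H2122 xenografts were given MEK inhibitor, PI3K inhibitor, or both, orally once daily for 21 consecutive days at the doses labeled. Caliper tumor volumes were calculated as (L×W×W)/2. %TGI was derived from the AUC of the fitted growth curve per day relative to vehicle.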

Calu-6 = test: Antitumor activity against human Calu-6 cells harboring KRAS Q61K and TP53 R196 mutant xenografted in mouse assessed as tumor growth inhibition at 10 mg/kg, po; format: functional; settings: read-out: TGI; in short: as §2
888-mel = test: Upregulation of Bim level in human 888-mel cells preincubated with compound for 24 hrs followed by compound washout and measured after 2 hrs by immunoblotting analysis; format: functional, cell-based
[14] = target: Interleukin-1 receptor-associated kinase 1 (Homo sapiens, UniProt P51617); test: Inhibition of IRAK1 (unknown origin)
A2058 [15] = test: Antitumor activity against human A2058 cells harboring BRAF V600E/PTEN L112Q/V175/TP53 V274F mutant xenografted in mouse assessed as tumor growth inhibition at 10 mg/kg, po; format: functional; settings: read-out: TGI; in short: as §3
A2058 [16] = test: Antitumor activity against human A2058 cells harboring BRAF V600E/PTEN deletion mutant xenografted in mouse assessed as increase in Bims level at 15 mg/kg, po administered every third day for 21 days and measured after 8 hrs post dose by Western blot analysis; format: functional, organism-based; settings: time 512.0 hrs
A2058 [17] = test: Antitumor activity against human A2058 cells xenografted in mouse assessed as tumor growth inhibition at 6 mg/kg, po administered once a day for 21 days; format: functional; settings: A2058, 504 h, time 21 day, read-out: TGI; in short: as §5
DLD-1 = test: Antitumor activity against human DLD-1 cells harboring KRAS G13D/IDH1 G97D/SMO T640A/APC I1417 mutant xenografted in mouse assessed as tumor growth inhibition at 10 mg/kg, po; format: functional; settings: read-out: TGI; in short: as §2
SK-OV-3 = test: Antitumor activity against human SK-OV-3 cells harboring FBXW7 R505L and CDKN2A mutant xenografted in mouse assessed as tumor growth inhibition at 2.5 mg/kg, po; format: functional; settings: read-out: TGI; in short: as §4

Sequence of Interleukin-1 receptor-associated kinase 1 (P51617 whole entry): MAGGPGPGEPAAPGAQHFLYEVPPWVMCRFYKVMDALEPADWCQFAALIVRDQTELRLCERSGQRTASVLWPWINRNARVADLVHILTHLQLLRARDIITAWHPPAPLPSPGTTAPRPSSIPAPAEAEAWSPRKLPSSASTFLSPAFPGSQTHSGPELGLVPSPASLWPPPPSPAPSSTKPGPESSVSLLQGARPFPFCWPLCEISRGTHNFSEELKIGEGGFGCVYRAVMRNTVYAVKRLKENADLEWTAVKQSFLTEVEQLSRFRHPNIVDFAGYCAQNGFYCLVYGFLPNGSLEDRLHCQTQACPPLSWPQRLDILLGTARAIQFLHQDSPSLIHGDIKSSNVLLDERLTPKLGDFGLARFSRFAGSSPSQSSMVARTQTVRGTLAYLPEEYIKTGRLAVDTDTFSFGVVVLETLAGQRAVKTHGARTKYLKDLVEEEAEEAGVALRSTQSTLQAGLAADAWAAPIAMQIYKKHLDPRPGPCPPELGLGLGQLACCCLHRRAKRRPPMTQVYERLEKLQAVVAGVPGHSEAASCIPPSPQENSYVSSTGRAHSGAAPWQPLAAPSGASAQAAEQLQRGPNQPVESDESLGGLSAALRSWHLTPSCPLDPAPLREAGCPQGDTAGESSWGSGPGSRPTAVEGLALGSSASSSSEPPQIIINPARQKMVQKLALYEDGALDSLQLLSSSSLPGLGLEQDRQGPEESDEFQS
Sequence of Serine/threonine-protein kinase B-raf (P15056 whole entry): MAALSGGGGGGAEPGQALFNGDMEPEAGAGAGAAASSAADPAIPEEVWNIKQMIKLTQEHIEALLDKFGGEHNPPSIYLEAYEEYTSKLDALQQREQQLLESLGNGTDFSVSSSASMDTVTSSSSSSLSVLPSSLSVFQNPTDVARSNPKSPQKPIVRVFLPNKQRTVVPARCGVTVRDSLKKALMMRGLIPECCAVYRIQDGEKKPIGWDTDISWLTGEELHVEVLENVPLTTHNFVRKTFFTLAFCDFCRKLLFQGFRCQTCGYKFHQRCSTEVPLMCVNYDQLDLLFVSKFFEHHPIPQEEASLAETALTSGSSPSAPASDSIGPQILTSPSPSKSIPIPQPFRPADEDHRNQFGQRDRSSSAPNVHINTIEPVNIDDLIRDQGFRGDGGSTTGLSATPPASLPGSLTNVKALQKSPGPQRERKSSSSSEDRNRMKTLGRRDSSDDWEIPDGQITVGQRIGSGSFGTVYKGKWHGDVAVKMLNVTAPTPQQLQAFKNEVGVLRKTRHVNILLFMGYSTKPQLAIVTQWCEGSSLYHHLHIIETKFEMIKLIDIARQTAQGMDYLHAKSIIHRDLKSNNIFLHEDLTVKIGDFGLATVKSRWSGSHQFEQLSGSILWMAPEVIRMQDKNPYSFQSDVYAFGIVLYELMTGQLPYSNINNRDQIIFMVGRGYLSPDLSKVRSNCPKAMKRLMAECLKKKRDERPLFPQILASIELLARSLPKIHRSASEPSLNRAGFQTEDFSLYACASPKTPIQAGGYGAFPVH
Sequence of RAC-alpha serine/threonine-protein kinase (P31749 whole entry): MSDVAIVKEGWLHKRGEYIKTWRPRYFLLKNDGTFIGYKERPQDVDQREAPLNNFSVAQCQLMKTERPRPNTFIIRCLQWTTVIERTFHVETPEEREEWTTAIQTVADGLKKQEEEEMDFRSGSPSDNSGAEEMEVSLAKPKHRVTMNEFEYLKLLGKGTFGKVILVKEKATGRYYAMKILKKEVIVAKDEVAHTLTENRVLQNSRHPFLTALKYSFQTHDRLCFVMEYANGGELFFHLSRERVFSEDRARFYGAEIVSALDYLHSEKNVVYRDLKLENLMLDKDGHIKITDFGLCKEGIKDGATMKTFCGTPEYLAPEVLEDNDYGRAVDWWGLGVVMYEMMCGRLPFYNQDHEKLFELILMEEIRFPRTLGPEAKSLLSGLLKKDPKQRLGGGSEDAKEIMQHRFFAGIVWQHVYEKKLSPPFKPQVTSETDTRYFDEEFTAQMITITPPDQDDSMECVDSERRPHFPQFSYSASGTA
Sequence of Mitogen-activated protein kinase kinase kinase 9 (P80192 whole entry): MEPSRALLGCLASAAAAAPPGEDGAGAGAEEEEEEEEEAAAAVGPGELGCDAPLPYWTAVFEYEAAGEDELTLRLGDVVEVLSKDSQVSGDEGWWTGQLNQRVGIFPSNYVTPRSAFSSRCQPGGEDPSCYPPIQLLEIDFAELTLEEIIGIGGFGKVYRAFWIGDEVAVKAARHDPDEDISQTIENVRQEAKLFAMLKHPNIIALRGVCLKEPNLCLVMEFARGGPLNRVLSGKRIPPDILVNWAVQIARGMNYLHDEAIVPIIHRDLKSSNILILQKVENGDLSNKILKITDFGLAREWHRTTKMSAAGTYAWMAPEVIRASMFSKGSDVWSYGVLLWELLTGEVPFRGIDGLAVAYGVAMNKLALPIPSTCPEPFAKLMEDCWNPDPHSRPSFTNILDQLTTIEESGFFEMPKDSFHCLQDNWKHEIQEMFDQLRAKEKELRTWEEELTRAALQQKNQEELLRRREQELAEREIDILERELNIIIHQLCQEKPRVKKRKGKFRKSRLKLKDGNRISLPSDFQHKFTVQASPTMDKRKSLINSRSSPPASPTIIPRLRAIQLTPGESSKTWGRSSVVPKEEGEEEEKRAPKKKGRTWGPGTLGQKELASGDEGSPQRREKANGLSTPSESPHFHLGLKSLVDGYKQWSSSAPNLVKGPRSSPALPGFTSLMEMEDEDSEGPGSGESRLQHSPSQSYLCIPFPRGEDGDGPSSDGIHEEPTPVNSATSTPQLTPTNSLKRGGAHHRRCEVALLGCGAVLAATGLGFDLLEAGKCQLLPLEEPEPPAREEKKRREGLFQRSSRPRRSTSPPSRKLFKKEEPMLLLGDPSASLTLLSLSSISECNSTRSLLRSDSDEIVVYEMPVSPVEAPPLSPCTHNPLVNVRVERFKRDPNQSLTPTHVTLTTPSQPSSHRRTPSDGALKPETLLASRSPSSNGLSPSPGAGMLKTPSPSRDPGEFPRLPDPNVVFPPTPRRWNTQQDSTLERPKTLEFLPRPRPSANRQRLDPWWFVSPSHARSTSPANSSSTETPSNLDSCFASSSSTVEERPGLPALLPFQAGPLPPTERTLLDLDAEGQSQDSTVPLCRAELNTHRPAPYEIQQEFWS
Sequence of Mitogen-activated protein kinase kinase kinase kinase 3 (Q8IVH8 whole entry): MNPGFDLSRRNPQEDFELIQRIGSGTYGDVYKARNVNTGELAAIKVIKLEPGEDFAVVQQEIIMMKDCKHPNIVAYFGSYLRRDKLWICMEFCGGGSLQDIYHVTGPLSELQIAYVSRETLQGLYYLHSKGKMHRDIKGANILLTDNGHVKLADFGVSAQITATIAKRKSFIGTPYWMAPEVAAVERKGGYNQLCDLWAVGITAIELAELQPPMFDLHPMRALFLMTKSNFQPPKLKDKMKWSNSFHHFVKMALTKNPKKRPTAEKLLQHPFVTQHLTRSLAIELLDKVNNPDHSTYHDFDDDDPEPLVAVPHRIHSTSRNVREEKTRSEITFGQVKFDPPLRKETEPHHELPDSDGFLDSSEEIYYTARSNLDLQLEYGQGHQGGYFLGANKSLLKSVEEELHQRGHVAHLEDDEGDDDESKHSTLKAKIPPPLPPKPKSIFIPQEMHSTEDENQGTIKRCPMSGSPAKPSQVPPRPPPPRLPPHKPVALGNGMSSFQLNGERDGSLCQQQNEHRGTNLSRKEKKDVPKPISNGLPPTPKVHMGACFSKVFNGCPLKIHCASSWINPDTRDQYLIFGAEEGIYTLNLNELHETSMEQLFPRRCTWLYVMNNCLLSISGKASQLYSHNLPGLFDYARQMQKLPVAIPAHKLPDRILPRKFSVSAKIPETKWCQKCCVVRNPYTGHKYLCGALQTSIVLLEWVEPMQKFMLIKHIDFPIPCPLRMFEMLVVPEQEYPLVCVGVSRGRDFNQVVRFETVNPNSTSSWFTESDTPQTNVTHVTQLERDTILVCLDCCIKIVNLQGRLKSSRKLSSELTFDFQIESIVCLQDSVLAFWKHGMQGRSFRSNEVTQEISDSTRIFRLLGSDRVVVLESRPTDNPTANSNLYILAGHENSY
Sequence of Mitogen-activated protein kinase 14 (Q16539 whole entry): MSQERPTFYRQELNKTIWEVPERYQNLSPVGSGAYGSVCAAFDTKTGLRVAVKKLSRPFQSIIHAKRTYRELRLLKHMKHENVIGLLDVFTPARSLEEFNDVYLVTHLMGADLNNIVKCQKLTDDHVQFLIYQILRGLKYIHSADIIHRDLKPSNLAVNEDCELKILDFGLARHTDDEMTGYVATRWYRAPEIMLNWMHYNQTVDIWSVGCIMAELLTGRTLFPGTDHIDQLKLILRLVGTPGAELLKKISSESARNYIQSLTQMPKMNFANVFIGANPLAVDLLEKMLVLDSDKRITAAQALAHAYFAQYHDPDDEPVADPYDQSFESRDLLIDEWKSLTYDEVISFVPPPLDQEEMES
Sequence of Tyrosine-protein kinase HCK (P08631 whole entry): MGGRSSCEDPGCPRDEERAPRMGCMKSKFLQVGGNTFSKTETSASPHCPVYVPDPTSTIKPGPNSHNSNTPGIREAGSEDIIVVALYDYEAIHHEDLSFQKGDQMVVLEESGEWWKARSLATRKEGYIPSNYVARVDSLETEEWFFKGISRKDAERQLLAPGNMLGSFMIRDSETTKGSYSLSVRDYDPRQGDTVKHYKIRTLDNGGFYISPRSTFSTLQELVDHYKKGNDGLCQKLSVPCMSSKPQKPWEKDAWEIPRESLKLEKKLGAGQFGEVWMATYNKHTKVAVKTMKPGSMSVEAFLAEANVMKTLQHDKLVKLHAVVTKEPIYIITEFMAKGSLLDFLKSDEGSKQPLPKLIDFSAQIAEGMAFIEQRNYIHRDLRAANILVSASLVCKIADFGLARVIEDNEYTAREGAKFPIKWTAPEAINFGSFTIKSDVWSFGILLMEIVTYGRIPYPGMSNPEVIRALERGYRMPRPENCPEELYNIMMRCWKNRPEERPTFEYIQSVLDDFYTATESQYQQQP

O=C(c1ccc(F)c(F)c1Nc1ccc(I)cc1F)N1CC(O)([C@@H]2CCCCN2)C1 [COBIMETINIB]
inhibition in vivo at 10 mg/kg (CWR22R): 82.5% | Activity (A2058 [1]): Active | Activity (A2058 [2]): Active | IC50 [3]: > 10 µM | IC50 [4]: > 10 µM | inhibition in vivo at 5 mg/kg (FaDu): 94% | IC50 [5]: > 10 µM | inhibition in vivo at 2.5 mg/kg (537-mel): 69% | inhibition in vivo at 5 mg/kg (NCI-H460): 34.5% | IC50 (Ephrin type-B receptor 4): > 10 µM | inhibition in vivo at 10 mg/kg [6]: 61% | inhibition in vivo at 10 mg/kg (A549): 108% | IC50 [7]: > 10 µM | Activity (A2058 [8]): Active | IC50 [9]: > 10 µM | inhibition in vivo at 15 mg/kg (A2058 [10]): 41% | IC50 [11]: > 10 µM | IC50 [12]: > 10 µM | IC50 [13]: > 10 µM | inhibition in vivo at 20 mg/kg (NCI-H2122): 87% | inhibition in vivo at 10 mg/kg (Calu-6): 44% | Activity (888-mel): Active | IC50 [14]: > 10 µM | inhibition in vivo at 10 mg/kg (A2058 [15]): 47.3% | Activity (A2058 [16]): Active | inhibition in vivo at 6 mg/kg (A2058 [17]): 44% | inhibition in vivo at 10 mg/kg (DLD-1): 49.5% | inhibition in vivo at 2.5 mg/kg (SK-OV-3): 36%
